Measurements: ChEMBL document CHEMBL1125912, “Topically active carbonic anhydrase inhibitors. 4. [(Hydroxyalkyl)sulfonyl]benzene and [(hydroxyalkyl)sulfonyl]thiophenesulfonamides” (J Med Chem, 1991)
In brackets after ≈: the same amount, converted by molar mass.

Legend:
[1] = Solubility (buffer pH 7.4); type: physicochemical; settings: read-out: S
In short: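 Solubility in 50 mM phosphate buffer, pH 7.4.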

[2] = Dissociation constant (pKa) (determined in 30% EtOH/water); type: physicochemical
[3] = target: Carbonic anhydrase 2 (Homo sapiens, UniProt P00918); assay: Inhibitory activity against human carbonic anhydrase II using pH stat assay; type: functional; settings: read-out: I50
[4] = Partition coefficient (pH 7.4); type: ADME; settings: octanol/water
In short: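 1-Octanol/phosphate buffer partition at pH 7.4 and 0.1 ionic strength. The compound was equilibrated between the phases and the concentration in each phase was measured by UV spectrophotometry.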

[5] = organism: Oryctolagus cuniculus; assay: Maximum fall in IOP after 50 uL dose of 0.5% concentration in alpha-CT rabbit model; type: functional
In short: (§1)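 Alpha-chymotrypsinized rabbit model of ocular hypertension. Single 50-µL bilateral instillation of a 0.5% (w/v) solution in 0.5% aqueous (hydroxyethyl)cellulose vehicle. Read-out is the fall in IOP.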

[6] = test system: Oryctolagus cuniculus; assay: Tested in vivo for the IOP (intraocular pressure) recovery after 50 uL dose of 2% concentration in albino rabbits.; type: functional, Eye
In short: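 Conscious albino rabbits. Aqueous humor production was assessed indirectly by IOP recovery rate. A single bilateral 50-µL instillation of 2% (w/v) in 0.5% aqueous (hydroxyethyl)cellulose vehicle was given. Results are percent change from control, tested by Dunnett's two-tailed test (P<0.05).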

[7] = organism: Oryctolagus cuniculus; assay: Maximum fall in IOP after 50uL dose of 0.5% concentration in alpha-CT rabbit model; ns = 'no significant statistical change'; type: functional, organism-based; in short: as §1
[8] = organism: Oryctolagus cuniculus; assay: Maximum fall in IOP after 50 microL dose of 0.5% concentration in alpha-CT rabbit model.; type: functional; in short: as §1

| Compound | solubility [1] | pKa [2] | IC50 [3] | D [4] | Max fall in IOP [5] | Change from control [6] | Max fall in IOP [7] | Max fall in IOP [8] |
| --- | --- | --- | --- | --- | --- | --- | --- | --- |
| NS(=O)(=O)c1ccc(SCCCO)s1 | 9500 µg/mL (≈ 37.5 mM) | 9.32 | 10 nM | 7 | – | – | – | – |
| CC(=O)OCCS(=O)(=O)c1ccc(S(N)(=O)=O)s1 | 880 µg/mL (≈ 2.81 mM) | 8.65 | 5.5 nM | 1.3 | – | – | – | – |
| NS(=O)(=O)c1ccc(S(=O)(=O)CCCCO)c(F)c1 | 4300 µg/mL (≈ 13.8 mM) | 9.18 | 4 nM | 0.55 | – | – | – | – |
| CC(=O)OCCCCc1ccc(S(N)(=O)=O)cc1 | 8000 µg/mL (≈ 29.5 mM) | 10.5 | – | – | – | – | – | – |
| COC(=O)c1cc(S(N)(=O)=O)ccc1S(=O)(=O)CCO | 33400 µg/mL (≈ 103 mM) | 9.2 | 30 nM | 0.34 | -6.3 mmHg | -24% | – | – |
| COC(=O)c1cc(S(N)(=O)=O)ccc1S(=O)(=O)CCCO | 1500 µg/mL (≈ 4.45 mM) | 8.9 | 20 nM | 0.5 | – | – | – | – |
| NS(=O)(=O)c1ccc(SCCCCO)c(F)c1 | 1000 µg/mL (≈ 3.58 mM) | 9.82 | 1.5 nM | 19 | – | – | – | – |
| CC(C)COC(=O)OCCCS(=O)(=O)c1ccc(S(N)(=O)=O)s1 | 80 µg/mL (≈ 0.208 mM) | – | – | – | – | – | – | – |
| NS(=O)(=O)c1ccc(S(=O)(=O)CCCO)c([N+](=O)[O-])c1 | 800 µg/mL (≈ 2.47 mM) | 8 | – | 0.9 | – | – | – | – |
| NS(=O)(=O)c1ccc(CCCCCO)cc1 | 2600 µg/mL (≈ 10.7 mM) | 10.3 | 8 nM | 11 | – | -38% | – | – |
| NS(=O)(=O)c1ccc(SCCO)c(F)c1 | 6000 µg/mL (≈ 23.9 mM) | 9.76 | 9 nM | 5.3 | – | -34% | No significance | – |
| NS(=O)(=O)c1ccc(SCCCO)c(Cl)c1 | 280 µg/mL (≈ 0.994 mM) | 9.45 | 9 nM | 39 | – | – | – | – |
| NS(=O)(=O)c1ccc(S(=O)(=O)CCCCO)s1 | 9900 µg/mL (≈ 33.1 mM) | 8.67 | 2.3 nM | 0.46 | – | – | – | – |
| Nc1cc(S(N)(=O)=O)ccc1S(=O)(=O)CCO | 13200 µg/mL (≈ 47.1 mM) | 9.5 | 51 nM | 0.25 | – | – | – | – |
| NS(=O)(=O)c1ccc(CCCO)c(F)c1 | – | – | 20 nM | – | – | – | – | – |
| NS(=O)(=O)c1ccc(SCCCCO)s1 | 9300 µg/mL (≈ 34.8 mM) | 9.5 | 3 nM | 9 | – | – | – | – |
| CC(C)(O)CCS(=O)(=O)c1ccc(S(N)(=O)=O)cc1 | 3500 µg/mL (≈ 11.4 mM) | 9.28 | 25 nM | 0.82 | – | – | – | – |
| CC(C)(O)CCSc1ccc(S(N)(=O)=O)cc1 | 400 µg/mL (≈ 1.45 mM) | 10 | 20 nM | 25.2 | – | -51% | No significance | – |
| NS(=O)(=O)c1ccc(SCCCCCO)cc1 | 600 µg/mL (≈ 2.18 mM) | 9.25 | 4.3 nM | 10.9 | – | – | – | – |
| NS(=O)(=O)c1ccc(S(=O)(=O)CCO)s1 | 22000 µg/mL (≈ 81.1 mM) | 8.65 | 6 nM | 0.29 | – | – | – | – |
| NS(=O)(=O)c1cc2ccc(O)cc2s1 | – | – | – | – | – | -31% | – | -5.4 mmHg |
| CC(=O)OCCCS(=O)(=O)c1ccc(S(N)(=O)=O)s1 | 920 µg/mL (≈ 2.81 mM) | 8.05 | 5 nM | 1.47 | – | – | – | – |
| NS(=O)(=O)c1ccc(SCCCO)c([N+](=O)[O-])c1 | 100 µg/mL (≈ 0.342 mM) | 9.38 | 23 nM | 9.1 | – | – | – | – |

| Compound | solubility [1] | pKa [2] | IC50 [3] | D [4] | Max fall in IOP [5] | Change from control [6] | Max fall in IOP [7] | Max fall in IOP [8] |
| --- | --- | --- | --- | --- | --- | --- | --- | --- |
| COCC(=O)OCCCS(=O)(=O)c1ccc(S(N)(=O)=O)s1 | 970 µg/mL (≈ 2.71 mM) | 8.1 | 4.5 nM | 0.72 | – | – | – | – |
| NS(=O)(=O)c1ccc(S(=O)(=O)CCCO)s1 | 14600 µg/mL (≈ 51.2 mM) | 8.32 | 6 nM | 0.44 | – | – | – | – |
| NS(=O)(=O)c1ccc(SCCO)cc1 | 3500 µg/mL (≈ 15 mM) | 9.27 | – | 2.3 | – | – | – | – |
| NS(=O)(=O)c1ccc(S(=O)(=O)CCCCO)cc1 | 2100 µg/mL (≈ 7.16 mM) | 9.6 | 7 nM | 0.25 | – | – | – | – |
| Nc1cc(S(N)(=O)=O)ccc1S(=O)(=O)CCCO | 8400 µg/mL (≈ 28.5 mM) | 9.15 | 23 nM | 0.33 | – | – | – | – |
| COC(=O)c1cc(S(N)(=O)=O)ccc1SCCCO | 1300 µg/mL (≈ 4.26 mM) | 9.3 | 700 nM | 5.5 | -4.5 mmHg | -30% | – | – |
| NS(=O)(=O)c1ccc(SCCCO)c(F)c1 | 900 µg/mL (≈ 3.39 mM) | 9.64 | 3.5 nM | 9.8 | -3.6 mmHg | -30% | – | – |
| NS(=O)(=O)c1ccc(CCCO)cc1 | 20000 µg/mL (≈ 92.9 mM) | 10.2 | 64 nM | 1.48 | – | – | – | – |
| NS(=O)(=O)c1ccc(SCCO)s1 | 49000 µg/mL (≈ 205 mM) | 9.46 | 30 nM | 2.4 | – | – | – | – |
| NS(=O)(=O)c1ccc(SCCO)c(C(=O)O)c1 | 9300 µg/mL (≈ 33.5 mM) | 10.4 | – | 0.01 | – | – | – | – |
| NS(=O)(=O)c1ccc(S(=O)(=O)CC(O)CO)cc1 (centres undefined) | 14900 µg/mL (≈ 50.5 mM) | 9.35 | – | – | – | – | – | – |
| NS(=O)(=O)c1ccc(S(=O)(=O)CCCO)cc1 | 7200 µg/mL (≈ 25.8 mM) | 8.98 | 12 nM | 0.23 | – | -37% | No significance | – |
| NS(=O)(=O)c1ccc(S(=O)(=O)CCCO)c(F)c1 | 6600 µg/mL (≈ 22.2 mM) | 9.02 | 4.5 nM | 0.39 | -6.2 mmHg | -43% | – | – |
| NS(=O)(=O)c1ccc(S(=O)(=O)CCO)c(F)c1 | 3300 µg/mL (≈ 11.6 mM) | 9 | 5 nM | 0.25 | – | -37% | No significance | – |
| NS(=O)(=O)c1ccc(SCCCO)c(C(=O)O)c1 | 8800 µg/mL (≈ 30.2 mM) | 9.94 | 10000 nM | 0.01 | – | – | – | – |
| NS(=O)(=O)c1ccc(CCCCO)cc1 | 14700 µg/mL (≈ 64.1 mM) | 10.3 | 15 nM | 3.7 | – | – | – | – |
| NS(=O)(=O)c1ccc(SCCO)c([N+](=O)[O-])c1 | 500 µg/mL (≈ 1.8 mM) | 9.42 | 21 nM | 2.4 | – | – | – | – |
| NS(=O)(=O)c1ccc(S(=O)(=O)CCCO)c(C(=O)O)c1 | 53000 µg/mL (≈ 164 mM) | 9.28 | 900 nM | 0.002 | – | – | – | – |
| CC(=O)Oc1ccc2cc(S(N)(=O)=O)sc2c1 | – | – | – | – | – | -43% | – | -5.5 mmHg |
| CC(C)CNCCCS(=O)(=O)c1ccc(S(N)(=O)=O)s1 | – | 9.3 | 18 nM | 0.45 | – | – | – | – |
| NS(=O)(=O)c1ccc(SCCCCO)cc1 | 800 µg/mL (≈ 3.06 mM) | 10.2 | 9 nM | 8.48 | – | – | – | – |
| NS(=O)(=O)c1ccc(SCCCO)cc1 | 1400 µg/mL (≈ 5.66 mM) | 10.2 | 20 nM | 6.25 | – | – | – | – |
